Activity calls are given as the source filed them.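 Rule for the calls, unless noted: active = viability at or below 10% of carrier control in both of two separate runs; inconclusive = viability at or below 10% in only one of the two runs; inactive = the rest.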

Test [1] can be described thus: Her2 expression decrease, cell viability multiplex – SKBR3 breast tumor cells, AlphaScreen, ATP viability, primary screen (AID 461;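 active = Her2 level under about 52% in both replicate screens, with viability over 70% of control, limit read from the data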;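 for Her2 level: lower value means less Her2 protein in the cells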;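 for viability: percent of carrier control wells set as 100% viability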). The settings on record: SKBR3 Her2 protein level, 18-24 h, measured here: SKBR3 viability, ATP luminescence, at 10 µM.
Test [2] addresses Receptor tyrosine-protein kinase erbB-2 (Homo sapiens) (UniProt P04626). Described as above. To be noted: 18-24 h, at 10 µM, stronger effect = lower value.
Test [3] is described as follows: reduced viability of SK-BR-3 breast cancer cells – cell-based, 24 h, human, pilot screen (AID 572).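 Note: compound exposure lasted between 18 and 24 h rather than exactly 24 h; 100% = carrier-treated control wells.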 To be noted: SK-BR-3 viability, CellTiter-Glo luminescence, at 10 µM, stronger effect = lower value.
Test [4] in a line: HUVEC growth inhibition – cell-based, human, primary screen (AID 575;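 active = viability at or below 30% in both replicate assays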;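 note: 100% = median of untreated cell wells with 0.1% DMSO on each plate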). To be noted: HUVEC proliferation, CellTiter-Glo luminescence, 72 h; at 10 µM; stronger effect = lower value. Summed up:
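System – primary HUVEC, no more than 12 passages · Medium – Low-serum (2% FBS) EBM, supplemented · Times – 72 h exposure, 37 °C, 5% CO2, 30 min RT equilibration · Measured by – luminescent ATP assay · Read-out – % viability relative to median vehicle-well signal on each plate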

Test [5] is described as follows: H69AR cell proliferation blockers – human, duplicate replicates, primary screen (AID 580;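 active = viability at or under a set limit in both replicates, limit being median viability minus 3 SD, cut at about 48% in these data, passing the limit was not always enough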;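 note: 100% = mean luminescence of untreated wells and 0% = no signal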). The settings on record: H69AR lung tumor cells viability, ATP luminescence, 72 h; at 10 µM; stronger effect = lower value.
A short description of test [6]: MRP1 drug-resistance reversers in H69AR cells – cell-based, doxorubicin co-treatment, pilot screen (AID 601;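 active = viability loss from added drug above about 55%, and viability with drug at most 40%, in both replicates, limit read from the data, passing the limit was not always enough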). To be noted: CellTiter-Glo, 72 h, at 10 µM; for differential viability (reversal): stronger effect = higher value.
Test [7] can be described thus: yeast transport mutant growth inhibition pilot in 384-well plates, post-Golgi transport modulator project (AID 636; in the data active = inhibition above about 31%). The settings on record: absorbance 615 nm, about 18 h, stronger effect = higher value.
The nature of test [8]: growth suppression of yeast trafficking mutant, preliminary HTS, modulators of trafficking downstream of Golgi apparatus project, 1536-format plate, OD 615 nm (AID 637; in the data active = inhibition above about 30%). To be noted: yeast transport mutant growth, absorbance 615 nm, 18 h; stronger effect = higher value.
Setting [9] is: H69AR cells + 2 uM doxorubicin, measured here: viability with 2 uM doxorubicin, stronger effect = lower value.
[10] abbreviates: H69AR cells, compound alone cytotoxicity.

Chain of Receptor tyrosine-protein kinase erbB-2 (Homo sapiens) (P04626 whole entry, looked up): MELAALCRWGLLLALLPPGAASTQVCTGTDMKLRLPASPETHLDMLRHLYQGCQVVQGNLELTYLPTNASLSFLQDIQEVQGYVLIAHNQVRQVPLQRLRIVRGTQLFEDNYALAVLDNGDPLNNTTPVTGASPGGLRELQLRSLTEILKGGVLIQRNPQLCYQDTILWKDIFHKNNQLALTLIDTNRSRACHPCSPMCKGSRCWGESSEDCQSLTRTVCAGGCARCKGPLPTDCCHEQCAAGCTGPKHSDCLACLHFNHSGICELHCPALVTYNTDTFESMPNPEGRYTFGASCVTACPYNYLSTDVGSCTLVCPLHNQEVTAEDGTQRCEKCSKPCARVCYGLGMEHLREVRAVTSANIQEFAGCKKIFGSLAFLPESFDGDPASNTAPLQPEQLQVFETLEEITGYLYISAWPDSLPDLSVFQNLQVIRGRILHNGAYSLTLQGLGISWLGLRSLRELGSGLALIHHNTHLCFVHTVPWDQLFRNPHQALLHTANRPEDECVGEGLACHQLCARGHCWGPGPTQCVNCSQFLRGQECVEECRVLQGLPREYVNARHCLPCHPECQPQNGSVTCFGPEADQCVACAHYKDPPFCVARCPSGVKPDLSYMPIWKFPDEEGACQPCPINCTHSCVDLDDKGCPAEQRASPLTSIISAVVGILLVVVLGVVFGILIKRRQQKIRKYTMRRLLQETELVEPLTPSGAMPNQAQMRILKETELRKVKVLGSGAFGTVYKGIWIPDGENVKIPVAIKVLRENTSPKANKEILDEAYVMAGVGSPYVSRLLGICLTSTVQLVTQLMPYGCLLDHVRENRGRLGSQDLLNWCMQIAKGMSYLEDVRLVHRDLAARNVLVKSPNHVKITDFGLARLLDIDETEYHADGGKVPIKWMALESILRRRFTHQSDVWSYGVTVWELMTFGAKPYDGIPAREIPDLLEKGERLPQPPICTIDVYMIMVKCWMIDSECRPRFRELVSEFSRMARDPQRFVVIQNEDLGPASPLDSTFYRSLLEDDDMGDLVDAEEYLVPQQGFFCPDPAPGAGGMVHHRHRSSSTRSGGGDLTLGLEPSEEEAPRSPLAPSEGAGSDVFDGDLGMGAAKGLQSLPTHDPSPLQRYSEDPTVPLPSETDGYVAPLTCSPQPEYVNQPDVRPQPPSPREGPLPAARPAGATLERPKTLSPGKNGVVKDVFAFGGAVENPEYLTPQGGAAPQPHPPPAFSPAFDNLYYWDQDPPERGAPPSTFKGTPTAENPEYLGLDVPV

For `Cc1c(C#N)c(N)c(C(=O)c2ccccc2)n1Cc1ccccc1`, the viability in test [1] is 83.5%; in test [3], 83.5% (inactive); in test [4], 97.3% (inactive); in test [5], 87.4% (inactive); in test [6] (setting [9]), 87.3%; in test [6] (setting [10]), 87.4%. Moreover, the Her2 level in test [2] is 122% (inactive). Moreover, in test [6] (H69AR cells + 2 uM doxorubicin), the differential viability (reversal) is 0.08% (inactive). For the same compound, the inhibition in test [7] is -7.57% (inactive); in test [8], -16.4% (inactive).
As to `O=C(C1CCCO1)N1CCN(C(c2ccccc2)c2ccccc2)CC1` (stereo not given), the viability is 98.5% in test [1]; 98.5% (inactive) in test [3]; 89.1% (inactive) in test [4]; 96% (inactive) in test [5]; 89.5% in test [6] (setting [9]); 96% in test [6] (setting [10]). For the same compound, the Her2 level in test [2] is 94% (inactive). In test [6] (H69AR cells + 2 uM doxorubicin), the differential viability (reversal) is 6.47% (inactive). Further, the results for the inhibition in test [7] and in test [8] were -0.91% (inactive) and 2.62% (inactive), respectively.
As to `C/C(=C\C(=O)c1ccc(F)cc1)Nc1ccc(N2CCOCC2)cc1`, the viability is 89.5% in test [1]; 89.5% (inactive) in test [3]; 114% (inactive) in test [4]; 90.9% (inactive) in test [5]; 89.1% in test [6] (setting [9]); 90.9% in test [6] (setting [10]). Further, in test [2], the Her2 level was 97% (inactive). Also, in test [6] (H69AR cells + 2 uM doxorubicin), the differential viability (reversal) was 1.85% (inactive). Also, the inhibition in test [7] is -4.4% (inactive); in test [8], -0.65% (inactive).
Take `Cc1cc(C(=O)Cn2cncn2)c(C)n1CCc1ccc(F)cc1`: the viability in test [1] is 64%; in test [3], 64% (inactive); in test [4], 105% (inactive); in test [5], 89.2% (inactive); in test [6] (setting [9]) it was 95%; in test [6] (setting [10]), 89.2%. Moreover, the Her2 level in test [2] is 80% (inactive). In addition, the differential viability (reversal) in test [6] (H69AR cells + 2 uM doxorubicin) was -5.71% (inactive). Also, the inhibition in test [7] is -5.41% (inactive); in test [8], 3.11% (inactive).
In the case of `CN(C)S(=O)(=O)c1ccc(S(=O)(=O)N(Cc2ccco2)Cc2ccccc2Cl)cc1`, the viability is 93% in test [1]; 93% (inactive) in test [3]; 100% (inactive) in test [4]; 95.8% (inactive) in test [5]; 88.2% in test [6] (setting [9]); 95.8% in test [6] (setting [10]). Also, the Her2 level in test [2] is 93% (inactive). In addition, the differential viability (reversal) in test [6] (H69AR cells + 2 uM doxorubicin) was 7.62% (inactive). Besides, the inhibition in test [7] is -9.18% (inactive); in test [8], -2.7% (inactive).
`Cc1ccc(-c2nnc(SCC(=O)N3CC(C)CC(C)C3)o2)cc1C` (stereo not given): the viability was 97% in test [1]; 97% (inactive) in test [3]; 71.4% (inactive) in test [4]; 90.7% (inactive) in test [5]; 92.7% in test [6] (setting [9]); 90.7% in test [6] (setting [10]). The Her2 level in test [2] was 106% (inactive). Moreover, in test [6] (H69AR cells + 2 uM doxorubicin), the differential viability (reversal) was -2.04% (inactive). Besides, the inhibition in test [7] is -2.13% (inactive); in test [8], -4.75% (inactive).
Take `CCOc1cccc(Oc2ccc(C(F)(F)F)cn2)c1`: the viability in test [1] is 99%; in test [3], 99% (inactive); in test [4], 99.6% (inactive); in test [5] it was 99.9% (inactive); in test [6] (setting [9]), 93.3%; in test [6] (setting [10]) it was 99.9%. For the same compound, in test [2], the Her2 level is 93.5% (inactive). The differential viability (reversal) in test [6] (H69AR cells + 2 uM doxorubicin) is 6.58% (inactive). In addition, the inhibition in test [7] is -7.33% (inactive); in test [8] it was 0.81% (inactive).
`O=C(CN(c1ccccc1)S(=O)(=O)c1ccccc1)N1CCN(Cc2ccc3c(c2)OCO3)CC1`: the viability in test [1] is 104%; in test [3], 104% (inactive); in test [4], 92.7% (inactive); in test [5] it was 96.9% (inactive); in test [6] (setting [9]), 91.8%; in test [6] (setting [10]) it was 96.9%. Further, the Her2 level in test [2] is 73% (inactive). Besides, the differential viability (reversal) in test [6] (H69AR cells + 2 uM doxorubicin) is 5.03% (inactive). Moreover, the inhibition was -6% (inactive) in test [7] and 0.32% (inactive) in test [8].
Take `CCOC(=O)c1cc(-c2nnc(-c3ccc(Oc4ccccc4)cc3)o2)c(C)nc1C`: the viability in test [1] was 85%; in test [3], 85% (inactive); in test [4], 80.5% (inactive); in test [5], 102% (inactive); in test [6] (setting [9]), 85.7%; in test [6] (setting [10]), 102%. Besides, the Her2 level in test [2] is 88% (inactive). Further, the differential viability (reversal) in test [6] (H69AR cells + 2 uM doxorubicin) is 16.7% (inactive). The figures for the inhibition in test [7] and in test [8] were -1.6% (inactive) and -0.16% (inactive), respectively.
Consider `CC(C)c1nc(N2CCN(C(=O)c3ccco3)CC2)c2c3c(sc2n1)CCCC3`, for which the viability was 76.5% in test [1]; 76.5% (inactive) in test [3]; 66.4% (inactive) in test [4]; 79.5% (inactive) in test [5]; 78.5% in test [6] (setting [9]); 79.5% in test [6] (setting [10]). Besides, in test [2], the Her2 level is 94% (inactive). Besides, in test [6] (H69AR cells + 2 uM doxorubicin), the differential viability (reversal) is 1.06% (inactive). Besides, the inhibition in test [7] was -0.53% (inactive); in test [8] it was 20.9% (inactive).
`CC(C)CCNC(=O)NC(=O)CSc1nnc(-c2ccccc2F)n1N`: the viability in test [1] was 94%; in test [3], 94% (inactive); in test [4] it was 99.9% (inactive); in test [5], 98.1% (inactive); in test [6] (setting [9]), 91.9%; in test [6] (setting [10]) it was 98.1%. The Her2 level in test [2] was 108% (inactive). For the same compound, in test [6] (H69AR cells + 2 uM doxorubicin), the differential viability (reversal) was 6.23% (inactive). The inhibition in test [7] is 8.03% (inactive); in test [8] it was 14.8% (inactive).
Consider `CCOC(=O)C1=C(N)OC2=C(C(=O)CC(C)(C)C2)C1c1ccoc1` (stereo not given), for which the viability in test [1] is 80%; in test [3], 80% (inactive); in test [4], 112% (inactive); in test [5], 96.3% (inactive); in test [6] (setting [9]) it was 87.7%; in test [6] (setting [10]), 96.3%. Further, the Her2 level in test [2] is 107% (inactive). Further, the differential viability (reversal) in test [6] (H69AR cells + 2 uM doxorubicin) was 8.7% (inactive). In addition, the inhibition in test [7] is -5.53% (inactive); in test [8], -8.33% (inactive).
Take `CN(C(=O)c1ccncc1)C1CC(C)(C)N(O)C(C)(C)C1`: the viability was 124% in test [1]; 124% (inactive) in test [3]; 87.7% (inactive) in test [4]; 92.3% (inactive) in test [5]; 94.2% in test [6] (setting [9]); 92.3% in test [6] (setting [10]). Moreover, the Her2 level in test [2] is 96.5% (inactive). Moreover, the differential viability (reversal) in test [6] (H69AR cells + 2 uM doxorubicin) is -1.93% (inactive). In addition, the inhibition was -7.11% (inactive) in test [7] and -6.36% (inactive) in test [8].
For `CC(C)(C)OC(=O)N1CC=C2C(C#N)=C(N)C(C#N)(C#N)[C@H](c3cccnc3)[C@H]2C1`, the viability in test [1] was 88%; in test [3] it was 88% (inactive); in test [4], 81.1% (inactive); in test [5], 86.3% (inactive); in test [6] (setting [9]), 98.7%; in test [6] (setting [10]), 86.3%. Also, the Her2 level in test [2] was 100% (inactive). In test [6] (H69AR cells + 2 uM doxorubicin), the differential viability (reversal) was -12.4% (inactive). For the same compound, the inhibition was -2.67% (inactive) in test [7] and 14% (inactive) in test [8].
Regarding `O=C(NCc1cccs1)C1CC(c2ccccc2O)=NO1` (stereo not given), the viability in test [1] is 74%; in test [3], 74% (inactive); in test [4] it was 63.4% (inactive); in test [5], 104% (inactive); in test [6] (setting [9]), 87.3%; in test [6] (setting [10]), 104%. Further, the Her2 level in test [2] is 78.5% (inactive). In addition, in test [6] (H69AR cells + 2 uM doxorubicin), the differential viability (reversal) is 16.5% (inactive). The results for the inhibition in test [7] and in test [8] were -3.73% (inactive) and -0.33% (inactive), respectively.
Turning to `Cc1c(NC(=O)c2coc(=O)c(Br)c2)c(=O)n(-c2ccccc2)n1C`, the viability in test [1] is 85%; in test [3] it was 85% (inactive); in test [4], 72.9% (inactive); in test [5], 1.47% (active); in test [6] (setting [9]) it was 1.64%; in test [6] (setting [10]), 1.47%. Also, the Her2 level in test [2] is 27.5% (active). The differential viability (reversal) in test [6] (H69AR cells + 2 uM doxorubicin) is -0.165% (inactive). The inhibition in test [7] was -4.55% (inactive); in test [8], -4.92% (inactive).

These data come from PubChem BioAssay.
